From ChEMBL document CHEMBL1147882, “In vitro efficiency of new acridyl derivatives against Plasmodium falciparum” (Bioorg Med Chem, 2007)

Experiments:
Assay type in all cases: functional, organism-based
Plasmodium falciparum [1] = assay: Antimalarial activity against chloroquine-sensitive Plasmodium falciparum 3D7 by hypoxanthine uptake
Summary of the method: (§1)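 Synchronous parasites diluted in A-positive human erythrocytes with RPMI 1640 + 10% human serum, 25 mM HEPES, 25 mM NaHCO₃, to 0.2 parasitemia and 1.5 hematocrit. Added to wells predosed with drug, 0.06 to 200 µM in triplicate. 1 µCi [³H]hypoxanthine per well, 42 h at 37 °C. Incorporated radioactivity counted by scintillation. IC50 from non-linear regression of log-dose/response versus drug-free controls.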

Plasmodium falciparum [2] = assay: Antimalarial activity against chloroquine-resistant Plasmodium falciparum W2 by hypoxanthine uptake; summary of the method: as §1
Plasmodium falciparum [3] = assay: Antimalarial activity against chloroquine-resistant Plasmodium falciparum FCR3 by hypoxanthine uptake; summary of the method: as §1
Plasmodium falciparum [4] = assay: Antimalarial activity against chloroquine-resistant Plasmodium falciparum Bre1 by hypoxanthine uptake; summary of the method: as §1

Structure (SMILES) | IC50 (Plasmodium falciparum [1]) | IC50 (Plasmodium falciparum [2]) | IC50 (Plasmodium falciparum [3]) | IC50 (Plasmodium falciparum [4])
COc1ccc2nc3cc(Cl)ccc3c(NCCCCCCN)c2c1 | 0.13 µM | 0.18 µM | 0.2 µM | 0.17 µM
COc1ccc2nc3cc(Cl)ccc3c(NCCCCCCNC(=O)CCCNC(=O)CN)c2c1 | 0.89 µM | 0.83 µM | 0.81 µM | 0.62 µM
COc1ccc2nc3cc(Cl)ccc3c(NCCCCCCNC(=O)CCN)c2c1 | 0.91 µM | 1.25 µM | 1.25 µM | 1.26 µM
N=C(N)NCCCC(N)C(=O)NCC(=O)NCCCCCCNC(=O)c1c2ccccc2nc2ccccc12 (configuration not stated) | 42 µM | 43.6 µM | 42.5 µM | 47.6 µM
COc1ccc2nc3cc(Cl)ccc3c(NCCCCCCNC(=O)CCCNC(=O)CNC(=O)C(N)CCCNC(=N)N)c2c1 (configuration not stated) | 0.84 µM | 0.82 µM | 0.67 µM | 0.5 µM
COc1ccc2nc3cc(Cl)ccc3c(NCCCCCCNC(=O)CCNC(=O)CCNC(=O)C(N)CCCNC(=N)N)c2c1 (configuration not stated) | 3.32 µM | 0.94 µM | 0.86 µM | 0.86 µM
N=C(N)NCCCC(N)C(=O)NCC(=O)NCCCCCCCC(=O)Nc1c2ccccc2nc2ccccc12 (configuration not stated) | 27.1 µM | 30.5 µM | 27.2 µM | 28.7 µM
COc1ccc2nc3cc(Cl)ccc3c(NCCCCCCNC(=O)CCCN)c2c1 | 0.19 µM | 0.57 µM | 0.54 µM | 0.18 µM
